TAAR1 ag: human TAAR1 agonism; AID 624467; CHO RD-HGA16 TAAR1, Fluo-8 calcium fluorescence; vehicle wells 0%, saturating PEA agonist 100%; Q96RJ0; 360,000 tested, 0.99% active; activation, % at 3 µM;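 active = activation above the mean activation of all test compounds in the run plus 3 SD, cut at about 38% in these data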
Target sequence (Q96RJ0 whole entry, looked up): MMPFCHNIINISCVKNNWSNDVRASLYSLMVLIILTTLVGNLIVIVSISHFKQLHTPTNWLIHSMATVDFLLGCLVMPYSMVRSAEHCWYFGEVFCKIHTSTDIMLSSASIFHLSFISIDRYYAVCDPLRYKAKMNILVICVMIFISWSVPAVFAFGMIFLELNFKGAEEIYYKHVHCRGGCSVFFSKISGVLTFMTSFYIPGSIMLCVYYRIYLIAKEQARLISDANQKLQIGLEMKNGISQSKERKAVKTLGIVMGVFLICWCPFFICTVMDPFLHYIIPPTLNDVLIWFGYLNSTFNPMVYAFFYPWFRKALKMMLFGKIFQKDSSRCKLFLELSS
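Assay system – CHO-derived RD-HGA16 cells with stable Gα16 and human TAAR1 · Compound dosing – one-point dosing at 3 µM (nominal) · Incubation – 17-24 h seeding, 75 min 37 °C dye, 30 min RT · Measured by – kinetic Fluo-8 calcium fluorescence · Control set – DMSO vehicle as 0%, PEA at EC100 as 100% · Repeats – single well for each compound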
OX1R antag-1: antagonists of human orexin 1 receptor (OX1R); OX1R-expressing cells, FRET antagonist read-out; inhibition, % at 6.6 µM; 330,000 tested, 1.8% active; in the data active = inhibition mostly above about 38%, no sharp cut-off; inactive = mostly below about 40%
OX1R antag-2: human HCRTR1 antagonism; CHO/OX1R cells, Fluo-8 calcium fluorescence, orexin A; O43613; 330,000 tested, 0.43% active; inhibition, % at 5 µM;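 active = inhibition above its plate's threshold, mean inhibition of all tested compounds on the plate plus 3 SD, cut at about 37% in these data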
CHO parental Ca: signal in parental CHO cells, OX1R antagonist counter-screen; parental CHO-K1, ATP-induced calcium, Fluo-8 fluorescence; inhibition, % at 5.6 µM; AID 463079; 330,000 tested, 0.63% active;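 active = inhibition above that plate's mean sample inhibition plus 3 SD, cut at about 26% in these data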
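Assay system: untransfected parental CHO cell line. Also added: ATP agonist challenge. Dosing: one dose, 5.6 µM nominal. Measured by: Fluo-8 fluorescence. Read-out: % inhibition. Benchmarks: ATP wells versus no-ATP DMSO wells. Repeats: no replicates.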
NTR1 ag: NTR1 (human) agonism | NTR1-U2OS beta-arrestin-GFP spot imaging, agonist mode | activation, % at 20 µM | 330,000 tested, 0.17% active;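 active = activation at or above 40% of the spot to cytoplasm intensity ratio, with at least 20 cells analyzed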
Target sequence (P30989 whole entry, looked up): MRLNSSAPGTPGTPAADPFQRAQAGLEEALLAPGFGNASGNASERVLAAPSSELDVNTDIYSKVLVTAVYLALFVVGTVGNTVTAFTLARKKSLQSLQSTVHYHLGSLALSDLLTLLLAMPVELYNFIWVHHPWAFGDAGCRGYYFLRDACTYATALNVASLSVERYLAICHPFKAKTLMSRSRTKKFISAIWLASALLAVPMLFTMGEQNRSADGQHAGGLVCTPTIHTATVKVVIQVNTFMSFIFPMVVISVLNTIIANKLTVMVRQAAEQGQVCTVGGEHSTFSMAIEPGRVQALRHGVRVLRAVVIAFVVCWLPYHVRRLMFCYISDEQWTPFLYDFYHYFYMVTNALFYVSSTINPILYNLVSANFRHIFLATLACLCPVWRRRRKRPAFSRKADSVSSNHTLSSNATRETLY
TAAR1 antag: antagonists of human TAAR1 | Q96RJ0 | CHO RD-HGA16 TAAR1, Fluo-8 calcium fluorescence, antagonist | inhibition, % at 3 µM | 360,000 tested, 1.5% active;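 active = inhibition above a per-plate cutoff, the mean inhibition of test compounds on that plate plus 3 SD, cut at about 49% in these data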
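Test system: RD-HGA16 CHO cells with stable hTAAR1 and Gα16 / Probe or stimulus: EC80 β-phenethylamine stimulus / Times: seeding 17-24 h prior, 75-min 37 °C, 30-min RT dye loading / Detection: Fluo-8 calcium-sensitive fluorescence / Read-out basis: % inhibition scaled between DMSO and EC80 PEA controls / Repeats: singlicate, one well per test compound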
OX1R Fluo8 conf: confirmation of human orexin 1 receptor antagonists | shares compounds with OX1R antag-2 | CHO/OX1R cells, orexin A calcium Fluo-8 fluorescence | inhibition, % at 5 µM | 1,100 tested, 38% active | AID 492963; in the data active = inhibition above about 29%
CHO Ca counter: signal in parental CHO cells, OX1R antagonist counter-screen. shares compounds with OX1R antag-2. 1,100 tested, 9.3% active. inhibition, % at 5.6 µM. parental CHO-K1, ATP-induced calcium, Fluo-8 fluorescence;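 active = inhibition above a per-plate limit, the mean inhibition of that plate's test compounds plus 3 SD, cut at about 25% in these data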
OX1R HTRF confirm: confirmation of human orexin 1 receptor antagonists, HTRF format; shares compounds with OX1R antag-1; OX1R-expressing cells, HTRF antagonist assay; inhibition, % at 6.6 µM; 1,800 tested, 49% active; in the data active = inhibition above about 55%;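 note: CHO cells expressing OX1R stimulated with orexin A at about EC80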
CHO-K1 HTRF: counter-screen: parental CHO-K1 HTRF response. shares compounds with OX1R antag-1. parental CHO-K1 cells, HTRF counterscreen. inhibition, % at 6.6 µM. 1,800 tested, 48% active; in the data active = inhibition above about 17%
NTR1 ag conf: NTR1 (human) agonism, confirmed; NTR1-U2OS beta-arrestin-GFP translocation imaging; 480 tested, 38% active; activation, % at 20 µM; shares compounds with NTR1 ag;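 active = mean activation at 20 µM of at least 40%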
TAAR1 ag conf: human TAAR1 agonism, confirmed; shares compounds with TAAR1 ag; activation, % at 3 µM; CHO RD-HGA16 TAAR1, Fluo-8 calcium fluorescence; scaled: DMSO 0%, maximal phenethylamine 100%; 2,400 tested, 82% active;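 active = activation above a cutoff set at the run's mean compound activation plus 3 SD, cut at about 39% in these data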
Ga16 nonsel ag: counter-screen for TAAR1 agonists: nonselective agonists in parental cells; 2,400 tested, 50% active; activation, % at 3 µM; shares compounds with TAAR1 ag; CHO-Ga16 parental, Fluo-8 calcium fluorescence; normalized to maximal ATP response, DMSO zero;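 active = activation above the run cutoff, the mean activation over all tested wells plus 3 SD, cut at about 12% in these data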
TAAR1 desens: counter-screen for human TAAR1 agonists: agonists that desensitize TAAR1; inhibition, % at 3 µM; CHO RD-HGA16 hTAAR1, Fluo-8 calcium, beta-PEA response inhibition; shares compounds with TAAR1 ag; 2,400 tested, 46% active;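 active = inhibition above the run cutoff, the mean inhibition of all test compounds plus 3 SD, cut at about 49% in these data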;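 note: beta-PEA stimulus applied at its EC80; loss of beta-PEA calcium signal after compound pretreatment read as receptor desensitization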
Ga16 antag count: nonselective Ga16 antagonism, counter-screen. shares compounds with TAAR1 ag. CHO-Ga16 ATP-induced calcium, Fluo-8 fluorescence. inhibition, % at 3 µM. 2,400 tested, 39% active;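 active = inhibition above the plate's mean compound inhibition plus 3 SD, computed per plate, cut at about 22% in these data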
Numbers stand for hits; . = inactive; / = no result shown; + = active, no number. A selection: hits, their analogues and other compounds. The true share with any hit is near 4%.

SMILES	TAAR1 ag	OX1R antag-1	OX1R antag-2	CHO parental Ca	NTR1 ag	TAAR1 antag	OX1R HTRF confirm	CHO-K1 HTRF	others
CN(C)c1ccc(-[n+]2c(-c3ccccc3)cc(-c3ccccc3)cc2-c2ccccc2)cc1	.	/	/	/	.	.	/	/
Nc1ccc2ccc3cccc[n+]3c2c1	40	.	.	37	.	.	/	/
NS(=O)(=O)c1ccc(N=Nc2c(O)[nH]c(=S)[nH]c2=O)cc1	.	77	.	.	.	.	67	79
COC(=O)C1=C(c2ccc3ccccc3c2)C[C@@H]2CC[C@H]1N2C	.	.	.	.	.	.	/	/
O=C1N[C@H](Cc2ccccc2)C(=O)N2[C@@H]3[C@H](C[C@@H]12)c1ccccc1N3OOSc1ccccc1	.	.	.	.	.	.	/	/
Cc1ccccc1N1CCN(Cc2ccc3c(c2)OCO3)CC1	.	.	.	.	.	.	/	/
COC(=O)C1=C(c2ccc(C(C)=O)cc2)C[C@@H]2CC[C@H]1N2C(=O)NC1Cc2ccccc2C1	/	.	.	.	.	/	/	/
O=C(NC1CN2CCC1CC2)c1ccc(Cl)cc1 (stereo not drawn)	.	/	/	/	/	.	/	/
COc1ccc2c(CCN)c[nH]c2c1	52.0	.	.	.	.	.	/	/	TAAR1 ag conf=79.8;Ga16 nonsel ag=.;TAAR1 desens=.;Ga16 antag count=.
CCCCOC(=O)c1ccccc1C(=O)OCc1ccccc1	.	.	.	.	.	.	/	/
O=C1NC(=O)C(CCc2ccncc2)(CCc2ccncc2)C(=O)N1CCc1ccccc1	.	.	.	.	.	.	/	/
c1cc(OCCN2CC2)ccn1	.	/	/	/	/	.	/	/
COc1ccc(OC(=O)N(C)C[C@H]2OCc3cnnn3CCCC(=O)N([C@H](C)CO)C[C@@H]2C)cc1	.	/	/	/	/	.	/	/
O=c1cc(C(F)(F)F)c2cc3c4c(c2o1)CCCN4CCC3	194.6	.	91.7	72.8	.	95.3	/	/	TAAR1 ag conf=89.0;Ga16 nonsel ag=111.6;TAAR1 desens=70.4;Ga16 antag count=75.2
O=C1NC(=O)C2(Cc3cc([N+](=O)[O-])ccc3N3CCN(C(=O)c4ccccc4)CC32)C(=O)N1 (stereo not drawn)	.	.	.	.	.	.	/	/
CN1CN(c2ccccc2)C2(CCN(CCCSc3ccccc3NC(=O)/C=C/c3ccccc3)CC2)C1=O	122.2	/	/	/	/	101.8	/	/	TAAR1 ag conf=125.2;Ga16 nonsel ag=97.3;TAAR1 desens=106.6;Ga16 antag count=96.6
CCCCCOc1ccc(C)cc1CN(CCCl)CCCl	.	.	.	.	.	.	/	/
O=C1NC(=O)N(c2ccccc2)C(=O)/C1=C\C=C\c1ccccc1	.	.	.	.	74	.	/	/	NTR1 ag conf=49
Cc1ccc2cc(CNCCc3ccccc3C)c(=O)[nH]c2c1	75.5	.	.	.	.	80.8	/	/	TAAR1 ag conf=83.3;Ga16 nonsel ag=.;TAAR1 desens=92.3;Ga16 antag count=.
Nc1ccc2nonc2c1[N+](=O)[O-]	72	83	.	.	.	.	.	91	TAAR1 ag conf=.;Ga16 nonsel ag=25;TAAR1 desens=.;Ga16 antag count=.
O=C(NC1CN2CCC1CC2)c1ccc(-c2ccc([N+](=O)[O-])cc2)o1 (stereo not drawn)	.	84	.	.	.	.	.	56
Cc1ccc(-c2cc(-c3ccccc3)cc(-c3ccccc3)[n+]2-c2ccccc2)cc1	.	.	71	74	50	104	/	/	NTR1 ag conf=82
CNCCCc1ccccc1	43	.	.	.	.	.	/	/
COc1ccc(OC)c(N=Cc2c(O)n(Cc3ccccc3)c(=S)[nH]c2=O)c1	.	.	.	.	59	.	/	/	NTR1 ag conf=65
O=c1[nH]c2ccccc2n1C1CCN(C(c2nnnn2-c2ccc3c(c2)OCCO3)C2CC2)CC1 (stereo not drawn)	.	/	/	/	/	62	/	/
SMILES	TAAR1 ag	OX1R antag-1	OX1R antag-2	CHO parental Ca	NTR1 ag	TAAR1 antag	OX1R HTRF confirm	CHO-K1 HTRF	others
O=C1NC(=O)N(c2ccccc2F)C(=O)/C1=C/c1cn(CC(=O)N2CCOCC2)c2ccccc12	.	.	.	.	42	.	/	/	NTR1 ag conf=.
N=C(N)c1c(O)n(C2CCCCC2)c(=O)n(C2CCCCC2)c1=O	46	.	.	61	54	.	/	/	NTR1 ag conf=.
Cc1cccc(C(=O)Nc2ccc3c(c2)CC2(C(=O)N(C)C(=O)N(C)C2=O)C2CCCN32)c1 (stereo not drawn)	/	.	.	.	.	/	/	/
COc1ccc(N2C(=O)/C(=C/c3ccc(C)o3)C(=O)NC2=S)c(OC)c1	.	.	.	.	.	.	/	/
Cn1nnc(CC[N+](C)(C)C)n1	.	.	.	.	.	.	/	/
Cc1cc(C)cc(N2C(=O)NC(=O)/C(=C\C=C\c3ccco3)C2=O)c1	50.3	.	.	.	/	.	/	/	TAAR1 ag conf=72.4;Ga16 nonsel ag=47.2;TAAR1 desens=.;Ga16 antag count=.
CC(C)NC(C)Cc1ccc(I)cc1 (stereo not drawn)	.	.	.	.	.	.	/	/
CN1CCc2cccc(Cl)c2CC1	102	.	.	.	.	86	/	/
O=C(c1cc2cc(Br)ccc2[nH]1)N1CCC2(CC1)OCCO2	.	.	.	.	.	.	/	/
c1ccc(-c2cc(-c3ccccc3)[n+](-c3ccccc3)c(-c3ccccc3)c2)cc1	.	.	84	84	67	72	/	/	NTR1 ag conf=65
CCCCC(CC)CNCC(O)c1ccccc1 (stereo not drawn)	52.9	.	.	.	.	.	/	/	TAAR1 ag conf=64.3;Ga16 nonsel ag=.;TAAR1 desens=.;Ga16 antag count=.
O=c1[nH]c(O)c(C=Nc2cccc(F)c2)c(=O)[nH]1	.	.	.	.	.	.	/	/

Compound activity as filed in PubChem BioAssay.
